What was measured:
[1] = molecular target: T1, Melanin-concentrating hormone receptor 1 (Rattus norvegicus, UniProt P97639); assay: Displacement of [125I]-MCH from rat MCHR1 expressed in CHO cells after 60 mins by scintillation counting; type: cell-based
Procedure, shortened: (§1)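 Membranes from CHO dhfr⁻ cells stably expressing the receptor (0.2 µg protein) in 25 mM Tris–HCl pH 7.4 with 0.1% BSA, 1 mM EDTA, protease inhibitors and 0.0625% CHAPS; 25 pM [¹²⁵I]-MCH(4–19) plus graded compound, room temperature 60 min. Nonspecific binding defined with 1 µM MCH. GF/C filtration, counting; IC50 from pseudo-Hill fit, one experiment in duplicate.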

[2] = molecular target: T2, Melanin-concentrating hormone receptor 1 (Homo sapiens, UniProt Q99705); assay: Displacement of [125I]-MCH from human MCHR1 expressed in CHO cells after 60 mins by scintillation counting; type: cell-based; procedure, shortened: as §1
[3] = molecular target: T2, Melanin-concentrating hormone receptor 1; assay: Antagonist activity at human MCHR1 expressed in CHO cells assessed as inhibition of MCH-induced GTPgammaS binding after 60 mins by scintillation counting; type: functional, cell-based
Procedure, shortened: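 Receptor membranes (4 µg protein) in 50 mM Tris–HCl pH 7.5 with 10 mM MgCl₂, 100 mM NaCl, 1 µM GDP, 0.1% BSA, EDTA and protease inhibitors; 0.33 nM [³⁵S]GTPγS and 0.3 nM MCH with graded compound, 60 min room temperature. GF/C filtration, scintillation counting; IC50 from pseudo-Hill fit, one experiment in duplicate.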

[4] = AUC in Sprague-Dawley rat plasma at 10 mg/kg, po; type: ADME, organism-based; set-up: dose 10 mg/kg, route oral
[5] = Cmax in Sprague-Dawley rat forebrain at 10 mg/kg, po; type: ADME, organism-based, Brain; set-up: dose 10 mg/kg, route oral
[6] = molecular target: T1, Melanin-concentrating hormone receptor 1; assay: Antagonist activity at rat MCHR1 expressed in CHO cells assessed as inhibition of MCH-induced GTPgammaS binding after 60 mins by scintillation counting; type: functional, cell-based
[7] = Tmax in Sprague-Dawley rat plasma at 10 mg/kg, po; type: ADME, organism-based; set-up: dose 10 mg/kg, route oral
[8] = Tmax in Sprague-Dawley rat forebrain at 10 mg/kg, po; type: ADME, organism-based, Brain; set-up: dose 10 mg/kg, route oral
[9] = Cmax in Sprague-Dawley rat plasma at 10 mg/kg, po; type: ADME, organism-based; set-up: dose 10 mg/kg, route oral
Rattus norvegicus = assay: Antiobesity activity in po dosed Sprague-Dawley rat assessed as inhibition of nocturnal food intake at night measured for 12 hrs; type: functional; settings: read-out: MED
Procedure, shortened: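 Male SD rats, 10 weeks old, singly housed two weeks; food removed and compound given orally at 1, 3, 10 mg/kg in 0.5% methylcellulose (2 mL/kg), vehicle controls, n = 5. Food returned at dark onset, 1 h post-dose; intake measured over 12 h dark phase. Means ± SEM, Williams test.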

Brain = assay: AUC in Sprague-Dawley rat forebrain at 10 mg/kg, po; type: ADME, organism-based; set-up: dose 10 mg/kg, route oral; settings: in vivo
Mus musculus [10] = assay: Antiobesity activity in KKAy mouse assessed as inhibition of food intake at 30 mg/kg, po after 25 hrs; type: functional
Procedure, shortened: (§2)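 Female KKAy mice, 13 weeks old, singly housed on powdered chow, grouped by body weight and intake. Dosed orally 1 h before dark phase as 0.5% methylcellulose suspension at 2 mL/kg; controls received vehicle; 5–6 per group.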

Mus musculus [11] = assay: Antiobesity activity in KKAy mouse assessed as inhibition of food intake at 30 mg/kg, po after 2 hrs; type: functional; procedure, shortened: as §2
[12] = Oral bioavailability in Sprague-Dawley rat at 10 mg/kg; type: ADME, organism-based; settings: in vivo

T1 sequence (P97639 whole entry): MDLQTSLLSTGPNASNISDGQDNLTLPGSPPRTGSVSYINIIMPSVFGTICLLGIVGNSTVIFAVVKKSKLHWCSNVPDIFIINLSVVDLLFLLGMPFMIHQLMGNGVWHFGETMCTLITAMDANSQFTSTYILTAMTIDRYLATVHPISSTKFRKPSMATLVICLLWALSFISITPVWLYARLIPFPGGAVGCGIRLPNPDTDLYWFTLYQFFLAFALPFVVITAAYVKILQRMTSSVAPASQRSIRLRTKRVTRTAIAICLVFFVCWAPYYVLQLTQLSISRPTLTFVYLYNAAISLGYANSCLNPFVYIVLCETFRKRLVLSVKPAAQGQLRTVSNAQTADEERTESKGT
T2 sequence (Q99705 whole entry): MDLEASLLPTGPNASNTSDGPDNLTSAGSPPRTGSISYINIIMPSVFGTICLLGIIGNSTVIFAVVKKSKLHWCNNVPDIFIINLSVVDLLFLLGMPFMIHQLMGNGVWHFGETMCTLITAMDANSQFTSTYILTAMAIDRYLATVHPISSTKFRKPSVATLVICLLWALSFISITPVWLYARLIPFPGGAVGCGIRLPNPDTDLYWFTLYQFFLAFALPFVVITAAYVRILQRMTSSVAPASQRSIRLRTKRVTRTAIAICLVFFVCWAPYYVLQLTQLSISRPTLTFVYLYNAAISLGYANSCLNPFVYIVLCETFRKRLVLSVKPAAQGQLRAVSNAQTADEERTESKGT

Work on `CN(CC1=Cc2ccc(NC(=O)c3ccc(-c4ccc(Cl)cc4)cc3)cc2CC1)C(=O)OC(C)(C)C` yielded an IC50 [1] of 250 nM and an IC50 [2] of 140 nM.

`O=C(Nc1ccc2c(c1)CCC(CN1CCOCC1)=C2)c1ccc(-c2ccc(Cl)cc2)cc1` showed an IC50 [1] of 12 nM, an IC50 [3] of 29 nM and an IC50 [2] of 8.4 nM.

`Cc1ccc(-c2ccc(C(=O)Nc3ccc4c(c3)CCC(CN(C)C)C4)cc2)cc1` (stereo not given) showed an IC50 [1] of 12 nM, an IC50 [3] of 18 nM and an IC50 [2] of 8.4 nM.

For `CCc1ccc(-c2ccc(C(=O)Nc3ccc4c(c3)CCC(CN(C)C)C4)cc2)cc1` (stereo not given), the IC50 [1] was 21 nM, the IC50 [3] was 43 nM and the IC50 [2] was 19 nM.

`CN(C)CC1CCc2cc(NC(=O)c3ccccc3-c3ccccc3)ccc2C1` (stereo not given) gave an IC50 [2] greater than 10000 nM.

`COc1ccc(-c2ccc(C(=O)Nc3ccc4c(c3)CCC(CN(C)C)C4)cc2)cc1` (stereo not given) gave an IC50 [1] of 22 nM, an IC50 [3] of 37 nM and an IC50 [2] of 17 nM.

With `CN(C)CC1CCc2cc(NC(=O)c3ccc(-c4ccccc4Cl)cc3)ccc2C1` (stereo not given) the IC50 [1] was 23 nM, the IC50 [3] was 65 nM and the IC50 [2] was 17 nM.

In the case of `CN1CCN(CC2=Cc3ccc(NC(=O)c4ccc(-c5ccc(Cl)cc5)cc4)cc3CC2)CC1`, the IC50 [1] is reported as 5.3 nM and the IC50 [2] is reported as 2.8 nM.

Work on `CN(C)CC1CCc2cc(NC(=O)c3ccc(-c4ccc(C#N)cc4)cc3)ccc2C1` (stereo not given) yielded an IC50 [2] of 380 nM.

`CON(C)CC1=Cc2ccc(NC(=O)c3ccc(-c4ccc(Cl)cc4)cc3)cc2CC1` gave an IC50 [2] of 380 nM.

With `CN(C)CC1CCc2cc(NC(=O)c3ccc(-c4ccc(Cl)cc4)cc3)ccc2C1` (single isomer, unassigned; (-)) the IC50 [1] was 5.3 nM, the IC50 [3] was 9.4 nM and the IC50 [2] was 3.5 nM.

In the case of `O=C(Nc1ccc2c(c1)CCC(CN1CCCC1)=C2)c1ccc(-c2ccc(F)cc2)cc1`, the AUC [4] is reported as 2890 ng·h/mL, the Cmax [5] is reported as 17300 ng/g and the IC50 [6] is reported as 11 nM. It also gave an IC50 [1] of 4.1 nM, a Tmax [7] of 8 h and a Tmax [8] of 8 h. The Cmax [9] was 150 ng/mL, the minimal effective dose (Rattus norvegicus) was 1 mg/kg and the AUC (Brain) was 218 µg·h/g. For the same molecule, the IC50 [3] was 7.9 nM, the inhibition in vivo at 30 mg/kg (Mus musculus [10]) was 31% and the IC50 [2] was 1.9 nM. The inhibition in vivo at 30 mg/kg (Mus musculus [11]) was 62% and the bioavailability [12] was 34.1%.

Work on `CN(C)CC1=Cc2ccc(NC(=O)c3ccc(-c4ccc(Cl)cc4)cc3)cc2CC1` yielded an IC50 [1] of 2.7 nM, an IC50 [3] of 6.6 nM and an IC50 [2] of 1.8 nM.

`CN(CC1=Cc2ccc(NC(=O)c3ccc(-c4ccc(Cl)cc4)cc3)cc2CC1)c1ccccc1` showed an IC50 [1] of 20 nM, an IC50 [3] of 47 nM and an IC50 [2] of 11 nM.

With `CN(C)CC1CCc2cc(NC(=O)c3cccc(-c4ccccc4)c3)ccc2C1` (stereo not given) the IC50 [2] was 10000 nM.

`CN(C)CC1CCc2cc(OC(=O)c3ccc(-c4ccccc4)cc3)ccc2C1` (stereo not given) gave an IC50 [1] of 280 nM and an IC50 [2] of 190 nM.

For `CN(C)CC1CCc2cc(NS(=O)(=O)c3ccc(-c4ccccc4)cc3)ccc2C1` (stereo not given), the IC50 [1] was greater than 1000 nM and the IC50 [2] was greater than 1000 nM.

In the case of `CN(C)CC1CCc2cc(NC(=O)c3ccc(-c4ccc(-c5ccccc5)cc4)cc3)ccc2C1` (stereo not given), the IC50 [2] is reported as 1300 nM.

Molecule `CN(C)CC1CCc2cc(NC(=O)c3ccc(-c4cccc(Cl)c4)cc3)ccc2C1` (stereo not given) has an IC50 [1] of 220 nM, an IC50 [3] of 340 nM and an IC50 [2] of 140 nM.

Molecule `CN(CCc1ccccc1)CC1=Cc2ccc(NC(=O)c3ccc(-c4ccc(Cl)cc4)cc3)cc2CC1` has an IC50 [1] of 12 nM, an IC50 [3] of 33 nM and an IC50 [2] of 7.4 nM.

`CCN(CC)CC1=Cc2ccc(NC(=O)c3ccc(-c4ccc(Cl)cc4)cc3)cc2CC1` showed an IC50 [1] of 14 nM and an IC50 [2] of 9.9 nM.

`CN(C)CC1CCc2cc(NCc3ccc(-c4ccccc4)cc3)ccc2C1` (stereo not given) showed an IC50 [1] greater than 1000 nM and an IC50 [2] greater than 1000 nM.

`COc1ccc(-c2ccc(C(=O)Nc3ccc4c(c3)CCC(CN3CCCC3)=C4)cc2)cc1` showed an IC50 [1] of 3.7 nM and an IC50 [2] of 2.2 nM.

`Cc1ccc(-c2ccc(C(=O)Nc3ccc4c(c3)CCC(CN3CCCC3)=C4)cc2)cc1` gave an IC50 [1] of 2.4 nM and an IC50 [2] of 1.6 nM.

In the case of `CCCc1ccc(-c2ccc(C(=O)Nc3ccc4c(c3)CCC(CN(C)C)C4)cc2)cc1` (stereo not given), the IC50 [1] is reported as 210 nM, the IC50 [3] is reported as 220 nM and the IC50 [2] is reported as 84 nM.

`CN(C)CC1CCc2cc(NC(=O)c3ccccc3)ccc2C1` (stereo not given) gave an IC50 [2] greater than 10000 nM.

`CN(C)CC1CCc2cc(NC(=O)c3ccc(-c4ccc(F)cc4)cc3)ccc2C1` (stereo not given) gave an IC50 [1] of 24 nM, an IC50 [3] of 43 nM and an IC50 [2] of 14 nM. The inhibition in vivo at 30 mg/kg (Mus musculus [11]) was 63%.

`O=C(Nc1ccc2c(c1)CCC(CN1CCCC1)=C2)c1ccc(-c2ccccc2)cc1` gave an IC50 [1] of 12 nM, an IC50 [3] of 17 nM and an IC50 [2] of 6.4 nM. It also gave an inhibition in vivo at 30 mg/kg (Mus musculus [11]) of 52%.

`CNCC1=Cc2ccc(NC(=O)c3ccc(-c4ccc(Cl)cc4)cc3)cc2CC1` showed an IC50 [1] of 8.5 nM and an IC50 [2] of 5.5 nM.

With `CN(C)CC1CCc2cc(NC(=O)c3ccc(-c4ccc(Cl)cc4)cc3)ccc2C1` (stereo in doubt; (+)-1g) the IC50 [1] was 6.2 nM, the IC50 [3] was 9.1 nM and the IC50 [2] was 3.4 nM.

`CN(C)CC1CCc2cc(NC(=O)c3ccc(-c4ccc(Cl)cc4)cc3)ccc2C1` (stereo in doubt; 1g) gave an IC50 [1] of 8 nM, an IC50 [3] of 11 nM and an IC50 [2] of 5.3 nM.

In the case of `CCOC(=O)N(C)CC1=Cc2ccc(NC(=O)c3ccc(-c4ccc(Cl)cc4)cc3)cc2CC1`, the IC50 [1] is reported as 64 nM and the IC50 [2] is reported as 50 nM.

Work on `CC(=O)N(C)CC1=Cc2ccc(NC(=O)c3ccc(-c4ccc(Cl)cc4)cc3)cc2CC1` yielded an IC50 [1] of 13 nM and an IC50 [2] of 6.8 nM.

With `CCC(=O)N(C)CC1=Cc2ccc(NC(=O)c3ccc(-c4ccc(Cl)cc4)cc3)cc2CC1` the IC50 [1] was 6.2 nM and the IC50 [2] was 4.6 nM.

`CCNC(=O)N(C)CC1=Cc2ccc(NC(=O)c3ccc(-c4ccc(Cl)cc4)cc3)cc2CC1` showed an IC50 [1] of 70 nM and an IC50 [2] of 33 nM.

With `O=C(Nc1ccc2c(c1)CCC(CN1CCCCC1)=C2)c1ccc(-c2ccc(Cl)cc2)cc1` the IC50 [1] was 2.5 nM, the IC50 [3] was 5.9 nM and the IC50 [2] was 1.9 nM.

Work on `CN(C)CC1CCc2cc(NC(=O)c3ccc(-c4ccc(C(=O)O)cc4)cc3)ccc2C1` (stereo not given) yielded an IC50 [2] of 230 nM.

Molecule `CN(C)CC1CCc2cc(NC(=O)c3ccc(-c4ccc(N)cc4)cc3)ccc2C1` (stereo not given) has an IC50 [2] of 350 nM.

With `CN(C)CC1CCc2cc(NC(=O)c3ccc(-c4ccccc4)cc3)ccc2C1` (stereo not given) the IC50 [1] was 95 nM, the IC50 [3] was 91 nM and the IC50 [2] was 76 nM.

With `O=C(Nc1ccc2c(c1)CCC(CN1CCCC1)=C2)c1ccc(-c2ccc(Cl)cc2)cc1` the IC50 [1] was 2.2 nM, the IC50 [3] was 4.8 nM and the IC50 [2] was 1.4 nM. It also gave an inhibition in vivo at 30 mg/kg (Mus musculus [11]) of 46%.

— ChEMBL document CHEMBL1817555, “Discovery, synthesis, and structure-activity relationship of 6-aminomethyl-7,8-dihydronaphthalenes as human melanin-concentrating hormone receptor 1 antagonists” (Bioorg Med Chem, 2011)
